Data reported in ChEMBL document CHEMBL2311304, “Design, synthesis and in vitro and in vivo antitumor activities of novel bivalent β-carbolines” (Eur J Med Chem, 2013).
pIC50: −log10 of the molar value.

Key:
KB = experiment: Cytotoxicity against human epidermoid carcinoma of the nasopharynx KB cells assessed as reduction in optical density by MTT assay; assay type: functional, cell-based
Summary of the method: (§1)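 Cells were cultured in RPMI-1640 with 10% (v/v) fetal calf serum, 100 µg ml-1 penicillin and 100 µg ml-1 streptomycin at 37 °C in humidified 5% CO2. Compounds were dissolved in DMSO, with final DMSO at 2% (v/v) or lower. MTT staining was used, with three replicate wells per point. IC50 is the concentration giving a 50% drop in optical density versus untreated cells.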

Mus musculus [1] = experiment: Neurotoxicity in C57BL/6 mouse at 1 to 500 mg/kg, ip for 14 days; assay type: toxicity, organism-based; set-up: dose 1-500 mg/kg, route intraperitoneal; details: in vivo, 336 h
Summary of the method: (§2)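 Healthy C57BL/6 mice (9–12 weeks, 18–22 g) were fasted overnight with free access to water. Each received a single i.p. dose of 1.0–500 mg kg-1 in 0.5% CMC-Na, 10 mice per group (5 male, 5 female). Mice were watched continuously for 2 h, intermittently to 24 h, then occasionally to 14 days for tremor, twitch, jumping and supination. At day 14 they were killed and heart, liver and kidneys were examined macroscopically.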

769-P = experiment: Cytotoxicity against human renal carcinoma 769-P cells assessed as reduction in optical density by MTT assay; assay type: functional, cell-based; summary of the method: as §1
A-375 = experiment: Cytotoxicity against human malignant melanoma A375 cells assessed as reduction in optical density by MTT assay; assay type: functional, cell-based; summary of the method: as §1
SK-OV-3 = experiment: Cytotoxicity against human ovary adenocarcinoma SKOV3 cells assessed as reduction in optical density by MTT assay; assay type: functional, cell-based; details: SK-OV-3, Female gonad; summary of the method: as §1
Mus musculus [2] = experiment: Toxicity in C57BL/6 mouse assessed as kidney damage at 1 to 500 mg/kg, ip for 14 days; assay type: organism-based; set-up: dose 1-500 mg/kg, route intraperitoneal; details: in vivo, 336 h; summary of the method: as §2
[3] = Antitumor activity in mouse Lewis lung cancer cells inoculated mouse assessed as tumor inhibition rate at one fifth of LD50 concentration once a day for consecutive 7 days by ip; assay type: functional, Cancer cell lines; set-up: scale not given: the % may be the effect or the level left
Summary of the method: (§3)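 Each tumour line was first grown in mice for 7 days, then harvested. Viable cells (2 × 10^6 per mouse) were injected s.c. into the armpit. Dosing began 24 h later: i.p., about one fifth of LD50, daily for 7 days, 10 female mice per group. […] Body weight was recorded every 3 days. Tumours were excised and weighed on day 21 to give inhibition rate.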

H22 = experiment: Antitumor activity in mouse H22 liver cancer cells inoculated mouse assessed as tumor inhibition rate at one fifth of LD50 concentration once a day for consecutive 7 days by ip; assay type: functional; set-up: scale not given: the % may be the effect or the level left; summary of the method: as §3
Mus musculus [4] = experiment: Toxicity in C57BL/6 mouse assessed as maximum weight loss at 30 mg/kg, ip; assay type: organism-based; set-up: dose 30 mg/kg, route intraperitoneal; details: in vivo
Summary of the method: (§4)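 Tumor-bearing mice, 10 females per group, were inoculated s.c. in the armpit with 2 × 10^6 viable tumor cells. Compound was given i.p. once daily for 7 consecutive days, starting 24 h after inoculation. […] Body weight was recorded every 3 days until sacrifice on day 21.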

B16 = experiment: Antitumor activity in mouse B16 melanoma cell lines cells inoculated mouse assessed as tumor inhibition rate at one fifth of LD50 concentration once a day for consecutive 7 days by ip; assay type: functional; set-up: scale not given: the % may be the effect or the level left; summary of the method: as §3
CT26 = experiment: Antitumor activity in mouse CT26 colon cancer cells inoculated mouse assessed as tumor inhibition rate at one fifth of LD50 concentration once a day for consecutive 7 days by ip; assay type: functional; set-up: scale not given: the % may be the effect or the level left; summary of the method: as §3
Mus musculus [5] = experiment: Toxicity in C57BL/6 mouse assessed as heart damage at 1 to 500 mg/kg, ip for 14 days; assay type: organism-based; set-up: dose 1-500 mg/kg, route intraperitoneal; details: in vivo, 336 h; summary of the method: as §2
[6] = Antitumor activity in mouse Sarcoma 180 cells inoculated mouse assessed as tumor inhibition rate at one fifth of LD50 concentration once a day for consecutive 7 days by ip; assay type: functional; set-up: scale not given: the % may be the effect or the level left; summary of the method: as §3
Mus musculus [7] = experiment: Toxicity in C57BL/6 mouse assessed as liver damage at 1 to 500 mg/kg, ip for 14 days; assay type: organism-based; set-up: dose 1-500 mg/kg, route intraperitoneal; details: in vivo, 336 h; summary of the method: as §2
BGC-823 = experiment: Cytotoxicity against human gastric carcinoma BGC823 cells assessed as reduction in optical density by MTT assay; assay type: functional, cell-based; summary of the method: as §1
Mus musculus [8] = experiment: Toxicity in C57BL/6 mouse assessed as maximum weight loss at 10 mg/kg, ip; assay type: organism-based; set-up: dose 10 mg/kg, route intraperitoneal; details: in vivo
Mus musculus [9] = experiment: Toxicity in C57BL/6 mouse assessed as maximum weight loss at 40 mg/kg, ip; assay type: organism-based; set-up: dose 40 mg/kg, route intraperitoneal; details: in vivo; summary of the method: as §4
[10] = Acute toxicity in ip treated C57BL/6 mouse for 14 days; assay type: organism-based; details: in vivo
Summary of the method: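 C57BL/6 mice (9–12 weeks, 18–22 g) were fasted overnight with free water. They received single i.p. doses of 1.0–500 mg kg-1 in 0.5% CMC-Na, 10 mice per group (5 male, 5 female). Mice were watched continuously for 2 h, then intermittently to 24 h, then occasionally to 14 days. Heart, liver and kidneys were checked macroscopically. LD50 was derived graphically.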

Mus musculus [11] = experiment: Toxicity in C57BL/6 mouse assessed as maximum weight loss at 50 mg/kg, ip; assay type: organism-based; set-up: dose 50 mg/kg, route intraperitoneal; details: in vivo
Mus musculus [12] = experiment: Toxicity in C57BL/6 mouse assessed as maximum weight loss at 7.5 mg/kg, ip; assay type: organism-based; set-up: dose 7.5 mg/kg, route intraperitoneal; details: in vivo

| Structure (SMILES) | pIC50 (KB) | Activity (Mus musculus [1]) | pIC50 (769-P) | pIC50 (A-375) | pIC50 (SK-OV-3) | Activity (Mus musculus [2]) | Activity [3] [%] | Activity (H22) [%] | Activity (Mus musculus [4]) [%] | Activity (B16) [%] | Activity (CT26) [%] | Activity (Mus musculus [5]) | Activity [6] [%] | Activity (Mus musculus [7]) | pIC50 (BGC-823) | Activity (Mus musculus [8]) [%] | Activity (Mus musculus [9]) [%] | LD50 at 336 h [10] [mg/kg] | Activity (Mus musculus [11]) [%] | Activity (Mus musculus [12]) [%] |
| --- | --- | --- | --- | --- | --- | --- | --- | --- | --- | --- | --- | --- | --- | --- | --- | --- | --- | --- | --- | --- |
| c1ccc2c(c1)c1ccncc1n2CCCCCn1c2ccccc2c2ccncc21 | < 3.70 | Non-toxic | 4.82 | 4.99 | < 3.70 | Non-toxic | 42.5 | 40.4 | 10 | 26.1 | 48.6 | Non-toxic | 43.8 | Non-toxic | 4.63 | – | – | – | – | – |
| COc1ccc2c3ccnc(C)c3n(CCCCn3c4cc(OC)ccc4c4ccnc(C)c43)c2c1 | 5.55 | Non-toxic | 4.18 | 5.21 | 5.15 | Non-toxic | 38.1 | – | – | – | 45.5 | Non-toxic | – | Non-toxic | 4.12 | 7.7 | – | – | – | – |
| c1ccc2c(c1)c1ccncc1n2CCCCCCn1c2ccccc2c2ccncc21 | 4.86 | Non-toxic | 4.89 | 4.97 | 4.41 | Non-toxic | 37.7 | 31.2 | – | 24.8 | 32.4 | Non-toxic | – | Non-toxic | 4.86 | – | 15 | 200 | – | – |
| COc1cc(-c2nccc3c4ccccc4n(CCCCCCn4c5ccccc5c5ccnc(-c6cc(OC)c(OC)c(OC)c6)c54)c23)cc(OC)c1OC | < 3.70 | Non-toxic | 4.77 | 5.23 | < 3.70 | Non-toxic | 43.3 | – | – | – | 45.8 | Non-toxic | – | Non-toxic | < 3.70 | – | 7.2 | 200 | – | – |
| CCOC(=O)c1cc2c(cn1)[nH]c1ccccc12 | < 3.70 | Non-toxic | 3.76 | < 3.70 | 4.03 | – | – | – | – | – | – | – | 35.2 | – | < 3.70 | 11.8 | – | 32.6 | – | – |
| c1cncc(-c2nccc3c4ccccc4n(CCCCCCn4c5ccccc5c5ccnc(-c6cccnc6)c54)c23)c1 | 4.88 | Non-toxic | < 3.70 | 5.28 | 4.83 | Non-toxic | 43.2 | 35 | – | 24.3 | 50.6 | Non-toxic | 40.5 | Non-toxic | 4.85 | – | – | – | 11.9 | – |
| Cc1nccc2c3ccc(OC(C)C)cc3n(CCCCCCn3c4cc(OC(C)C)ccc4c4ccnc(C)c43)c12 | 4.70 | Non-toxic | 4.02 | 4.73 | 4.77 | Non-toxic | 49.6 | 39.7 | – | 20.5 | 51.2 | Non-toxic | 40.6 | Non-toxic | 3.71 | – | 10.2 | – | – | – |
| COc1ccc2c(c1)[nH]c1c(C)nccc12 [HARMINE] | 4.24 | Toxic | 4.31 | 4.14 | 4.13 | – | 34.1 | – | – | – | – | – | 15.3 | – | 4.20 | – | – | – | – | 8.5 |
| O=P1(N(CCCl)CCCl)NCCCO1 (centres undefined) [CYCLOPHOSPHAMIDE ANHYDROUS] | – | – | – | – | – | – | 97.8 | 83.8 | – | 86.5 | 97.2 | – | 85.6 | – | – | – | – | – | 7.7 | – |
